Consider 19 compounds from ChEMBL document CHEMBL1177741, “Cardiac glycosides from Antiaris toxicaria with potent cardiotonic activity” (J Nat Prod, 2010).

The nature of data set [1]: Cardiotonic activity in guinea pig right ventricular muscles assessed as minimum positive inotropic effective concentration causing myocardial contraction. Format: functional, Cavia porcellus, Muscle tissue. The procedure, abridged:
(§1)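 Guinea pig left atrial or right ventricular strips were perfused with Tyrode's solution, held at 1 g tension and paced at 2 Hz (2 ms, twice threshold). After about 60 min stabilisation, drug was added cumulatively. PIECmin was recorded as the lowest concentration that increased myocardial contraction.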

The nature of data set [2]: Cardiotonic activity in guinea pig left atrial muscles assessed as maximum positive inotropic effective concentration causing myocardial contraction relative to basal level. Format: functional, Cavia porcellus, Muscle tissue. In outline: (§2)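 Isolated left atrial or right ventricular strips from adult guinea pigs (300–500 g; pentobarbital 25 mg/kg i.p.; heart retrogradely perfused with Tyrode's, pH not stated). Tissue held at 1 g tension, paced at 2 Hz (2 ms pulses, twice threshold), stabilised about 60 min, then given cumulative drug additions. Maximal inotropic effect taken at the concentration just before arrhythmia onset.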

Data set [3] in a line: Cardiotonic activity in guinea pig left atrial muscles assessed as minimum positive inotropic effective concentration causing myocardial contraction. Format: functional, Cavia porcellus, Muscle tissue. In outline: as §1
The nature of data set [4]: Safety index, ratio of arrhythmogenic concentration to minimum positive inotropic effective concentration causing myocardial contraction in guinea pig left atrial muscles. Format: toxicity, tissue-based, Cavia porcellus, Muscle tissue. Particulars: for selectivity ratio: isolated left atrial muscles. In outline: (§3)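 Paced guinea pig left atrial or right ventricular strips (1 g tension, 2 Hz) received cumulative drug addition. The lowest concentration raising contraction (PIECmin) and the concentration inducing arrhythmia were both recorded. Safety index was calculated as the ratio of the arrhythmogenic concentration to PIECmin.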

Data set [5] is described as follows: Safety index, ratio of arrhythmogenic concentration to minimum positive inotropic effective concentration causing myocardial contraction in guinea pig right ventricular muscles. Format: toxicity, tissue-based, Cavia porcellus, Muscle tissue. Particulars: isolated right ventricular muscles. In outline: as §3
Data set [6] in a line: Cardiotonic activity in guinea pig right ventricular muscles assessed as maximum positive inotropic effective concentration causing myocardial contraction relative to basal level. Format: functional, Cavia porcellus, Muscle tissue. The procedure, abridged: as §2

SMILES strings stand for the structures.

As for `C[C@H]1O[C@@H](O[C@H]2CC[C@]3(C=O)[C@H]4CC[C@]5(C)[C@@H](C6=CC(=O)OC6)CC[C@]5(O)[C@@H]4CC[C@]3(O)C2)[C@H](O)[C@H](O)[C@H]1O` [DESGLUCOCHEIROTOXIN], the Activity in data set [1] was determined as 0.5 µM; in data set [2], 300%; in data set [3], 0.05 µM; in data set [6], 300%. The selectivity ratio in data set [4] stood at 50; in data set [5] it was 10.

On to `C[C@H]1O[C@H](O[C@H]2CC[C@]3(C=O)[C@H]4CC[C@]5(C)[C@@H](C6=CC(=O)OC6)CC[C@]5(O)[C@@H]4CC[C@]3(O)C2)[C@H](O)[C@H](O[C@@H]2O[C@H](CO)[C@@H](O)[C@H](O)[C@H]2O)[C@@H]1O` [GLUCOSTROPHALLOSIDE], for which the Activity came to 1 µM in data set [1], 489% in data set [2], 0.25 µM in data set [3] and 350% in data set [6]. Further, the selectivity ratio in data set [4] and in data set [5] was 10 throughout.

For `C[C@H]1O[C@H](O[C@H]2CC[C@]3(C(=O)O)[C@H]4C[C@@H](O)[C@]5(C)[C@@H](C6=CC(=O)OC6)CC[C@]5(O)[C@@H]4CC[C@]3(O)C2)[C@H](O)[C@H](O)[C@H]1O` [ANTIAROSIDE H], the Activity is 8.33 µM in data set [1], 144% in data set [2], 7.5 µM in data set [3] and 260% in data set [6]. Moreover, the results for the selectivity ratio in data set [4] and in data set [5] were 7.5 and 9.7, respectively.

Consider `C[C@@H]1O[C@@H](O[C@H]2CC[C@]3(C=O)[C@H]4CC[C@]5(C)[C@@H](C6=CC(=O)OC6)CC[C@]5(O)[C@@H]4CC[C@]3(O)C2)[C@H](O)[C@H](O)[C@H]1O` [CONVALLATOXIN], for which the Activity in data set [1] turned out to be 0.125 µM; in data set [2], 467%; in data set [3], 0.1 µM; in data set [6], 300%. In addition, the selectivity ratio was found to be 10 in data set [4] and 8 in data set [5].

In the case of `C[C@]12CC[C@H](O)C[C@@]1(O)CC[C@@H]1[C@@H]2CC[C@]2(C)[C@@H]([C@]3(O)COC(=O)C3)CC[C@]12O` [ANTIAROTOXININ A], the Activity in data set [2] is 367%; in data set [3] it was 0.1 µM. Besides, in data set [4], the selectivity ratio came to 1000.

As to `C[C@@H]1O[C@H](O[C@H]2CC[C@@]3(C(=O)O[C@@H]4O[C@H](CO)[C@@H](O)[C@H](O)[C@H]4O)[C@H](CC[C@@H]4[C@@H]3CC[C@]3(C)[C@@H](C5=CC(=O)OC5)CC[C@]43O)C2)[C@H](O)[C@H](O)[C@H]1O` [ANTIAROSIDE F], the Activity in data set [1] turned out to be 3.17 µM; in data set [2], 140%; in data set [3] it was 1.42 µM; in data set [6], 618%. Besides, the figures for the selectivity ratio in data set [4] and in data set [5] were 6 and 5.8, respectively.

Consider `C[C@H]1O[C@H](O[C@H]2CC[C@]3(C=O)[C@H]4C[C@@H](O)[C@]5(C)[C@@H](C6=CC(=O)OC6)CC[C@]5(O)[C@@H]4CC[C@]3(O)C2)[C@H](O)[C@H](O)[C@H]1O`, for which the Activity in data set [1] worked out at 2 µM; in data set [2], 220%; in data set [3], 0.5 µM; in data set [6], 200%. Moreover, the selectivity ratio in data set [4] was 10; in data set [5], 15.

Consider `C[C@@H]1O[C@@H](O[C@H]2CC[C@@]3(CO)[C@H](CC[C@@H]4[C@@H]3CC[C@]3(C)[C@@H](C5=CC(=O)OC5)CC[C@]43O)C2)[C@H](O)[C@H](O)[C@H]1O[C@@H]1O[C@H](CO)[C@@H](O)[C@H](O)[C@H]1O` [ANTIAROSIDE B], for which the Activity in data set [1] was determined as 0.075 µM; in data set [2], 373%; in data set [3], 0.38 µM; in data set [6] it was 382%. The selectivity ratio is 5 in data set [4] and 100 in data set [5].

Consider `C[C@@H]1O[C@H](O[C@H]2CC[C@@]3(C(=O)O)[C@H](CC[C@@H]4[C@@H]3CC[C@]3(C)[C@@H](C5=CC(=O)OC5)CC[C@]43O)C2)[C@H](O)[C@H](O)[C@H]1O` [ANTIAROSIDE E], for which the Activity in data set [1] was 1.33 µM; in data set [2] it was 264%; in data set [3], 0.42 µM; in data set [6], 230%. Moreover, the selectivity ratio came to 10 in data set [4] and 7.7 in data set [5].

Take `C[C@@H]1O[C@H](O[C@@H]2CC[C@]3(C=O)[C@H]4CC[C@]5(C)[C@@H](C6=CC(=O)OC6)CC[C@]5(O)[C@@H]4CC[C@]3(O)C2)[C@H](O)[C@H](O)[C@H]1O` [ANTIAROSIDE C]: the Activity in data set [1] was found to be 4 µM; in data set [2], 208%; in data set [3], 2.75 µM; in data set [6] it was 229%. Further, the figures for the selectivity ratio in data set [4] and in data set [5] were 15 and 9.7, respectively.

As for `C[C@@H]1O[C@H](O[C@H]2CC[C@]3(CO)[C@H]4CC[C@]5(C)[C@@H](C6=CC(=O)OC6)CC[C@]5(O)[C@@H]4CC[C@]3(O)C2)[C@H](O)[C@H](O)[C@H]1O` [CONVALLATOXOL], the Activity in data set [1] came to 0.25 µM; in data set [2], 138%; in data set [3], 0.1 µM; in data set [6], 625%. In addition, the selectivity ratio in data set [4] turned out to be 5; in data set [5] it was 20.

Turning to `C[C@H]1O[C@H](O[C@H]2CC[C@]3(C=O)[C@H]4C[C@@H](O)[C@]5(C)[C@@H](C6=CC(=O)OC6)CC[C@]5(O)[C@@H]4CC[C@]3(O)C2)[C@H](O)[C@H](O)[C@@H]1O` [ANTIALLOSIDE], the Activity was 350% in data set [2] and 0.25 µM in data set [3]. Also, in data set [4], the selectivity ratio was 80.

`C[C@]12CC[C@H]3[C@@H](CC[C@]4(O)C[C@@H](O)CC[C@]34C=O)[C@@]1(O)CC[C@@H]2C1=CC(=O)OC1` [STROPHANTHIDIN]: the Activity in data set [1] amounted to 4.8 µM; in data set [2] it was 165%; in data set [3] it was 1 µM; in data set [6], 240%. Also, the selectivity ratio in data set [4] stood at 9; in data set [5], 8.7.

`C[C@]12[C@H](O)C[C@H]3[C@@H](CC[C@]4(O)CCCC[C@]34C=O)[C@@]1(O)CC[C@@H]2C1=CC(=O)OC1` [ANTIARIGENIN]: the figures for the Activity in data set [2] and in data set [3] were 121% and 0.05 µM, respectively. In addition, the selectivity ratio in data set [4] was determined as 20.

`C[C@@H]1O[C@@H](O[C@H]2C[C@@H](O)[C@]3(CO)[C@H]4[C@H](O)C[C@]5(C)[C@@H](C6=CC(=O)OC6)CC[C@]5(O)[C@@H]4CC[C@]3(O)C2)[C@H](O)[C@H](O)[C@H]1O` [OUABAIN]: the Activity in data set [1] was determined as 0.05 µM; in data set [2], 775%; in data set [3] it was 0.05 µM; in data set [6], 249%. For the same compound, the selectivity ratio in data set [4] and in data set [5] was 20 each time.

In the case of `CO[C@H]1[C@@H](O[C@H]2CC[C@]3(C=O)[C@H]4CC[C@]5(C)[C@@H](C6=CC(=O)OC6)CC[C@]5(O)[C@@H]4CC[C@]3(O)C2)O[C@H](C)[C@@H](O)[C@H]1O` (stereo in doubt; 18) [STROPHATHOJAVOSIDE], the Activity in data set [1] came out at 1 µM; in data set [2], 567%; in data set [3], 0.25 µM; in data set [6] it was 200%. In addition, the Ratio in data set [4] was determined as 10. The selectivity ratio in data set [5] came to 5.

Consider `C[C@@H]1O[C@H](O[C@H]2CC[C@]3(C(=O)O)[C@H]4C[C@@H](O)[C@]5(C)[C@@H](C6=CC(=O)OC6)CC[C@]5(O)[C@@H]4CC[C@]3(O)C2)[C@H](O)[C@H](O)[C@H]1O` [ANTIAROSIDE G], for which the Activity came out at 3.67 µM in data set [1], 419% in data set [2], 3.75 µM in data set [3] and 221% in data set [6]. Moreover, the values for the selectivity ratio in data set [4] and in data set [5] were 13 and 20.7, respectively.

In the case of `C[C@@H]1O[C@H](O[C@H]2CC[C@]3(C)[C@H]4CC[C@]5(C)[C@@H](C6=CC(=O)OC6)CC[C@]5(O)[C@@H]4CC[C@]3(O)C2)[C@H](O)[C@H](O)[C@H]1O` [PERIPLORHAMNOSIDE], the Activity was 0.25 µM in data set [1], 381% in data set [2], 0.05 µM in data set [3] and 355% in data set [6]. For the same compound, the selectivity ratio in data set [4] came out at 11; in data set [5] it was 8.8.

`CO[C@H]1[C@@H](O[C@H]2CC[C@]3(C=O)[C@H]4C[C@@H](O)[C@]5(C)[C@@H](C6=CC(=O)OC6)CC[C@]5(O)[C@@H]4CC[C@]3(O)C2)O[C@H](C)[C@@H](O)[C@@H]1O` [TOXICARIOSIDE B]: the Activity was found to be 163% in data set [2] and 0.1 µM in data set [3]. Moreover, the selectivity ratio in data set [4] was 10.
